From ChEMBL document CHEMBL2380254, “Optimization of tocotrienols as antiproliferative and antimigratory leads” (Eur J Med Chem, 2013)

What was measured:
Assay type in all cases: functional
LOX IMVI [1] = assay: Growth inhibition of human LOXIMVI cells assessed as cell growth at 10 uM after 48 hrs by sulforhodamine B assay; conditions: read-out: Activity
Method in brief: (§1)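 NCI-60 single-dose screen at 10 µM: cells in RPMI 1640 with 5% FBS, preincubated 24 h, then exposed 48 h at 37 °C. TCA fixation (16% final for suspension cells), SRB staining, absorbance 515 nm. Percent growth relative to time-zero and untreated control plates; negative values indicate cell kill.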

NCI-H226 = assay: Growth inhibition of human NCI-H226 cells after 48 hrs by sulforhodamine B assay; conditions: NCI-H226, 48 h
Method in brief: (§2)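 NCI-60 panel cells grown in RPMI 1640 with 5% FBS and 2 mM L-glutamine, seeded at 5000–40,000 cells/well and preincubated 24 h. Five 10-fold dilutions (0.001–100 µM) from DMSO stocks were added for 48 h at 37 °C. Adherent cells were fixed with cold TCA (10% final) for 60 min at 4 °C, stained with 0.4% SRB, and read at 515 nm. GI50 was set where 100×(T−T0)/(C−T0)=50.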

ACHN = assay: Growth inhibition of human ACHN cells after 48 hrs by sulforhodamine B assay
Method in brief: (§3)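 NCI-60 screen: cells in RPMI 1640 with 5% FBS and 2 mM glutamine, 5000–40,000 cells/well, preincubated 24 h. Five concentrations (10-fold dilutions; 100 to 0.001 µM) applied for 48 h at 37 °C. TCA fixation, SRB stain, absorbance at 515 nm. Time-zero plates included; GI50 where 100×(T−T0)/(C−T0)=50.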

IGROV-1 = assay: Growth inhibition of human IGROV1 cells assessed as cell growth at 10 uM after 48 hrs by sulforhodamine B assay; conditions: IGROV-1, 48 h, read-out: Activity; method in brief: as §1
LOX IMVI [2] = assay: Growth inhibition of human LOXIMVI cells after 48 hrs by sulforhodamine B assay; method in brief: as §3
SF-539 = assay: Growth inhibition of human SF539 cells assessed as cell growth at 10 uM after 48 hrs by sulforhodamine B assay; conditions: SF-539, 48 h, read-out: Activity
Method in brief: (§4)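 Single-dose NCI-60 screen: adherent cells in RPMI 1640 with 5% FBS were exposed to 10 µM for 48 h at 37 °C after a 24 h preincubation. They were fixed in situ with cold TCA (10% final), stained with 0.4% SRB in 1% acetic acid, solubilized in 10 mM Tris base, and read at 515 nm. Percent growth was taken relative to time-zero and control plates.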

SK-MEL-2 = assay: Growth inhibition of human SK-MEL-2 cells assessed as cell growth at 10 uM after 48 hrs by sulforhodamine B assay; conditions: SK-MEL-2, 48 h, read-out: Activity; method in brief: as §4
KM12 = assay: Growth inhibition of human KM12 cells after 48 hrs by sulforhodamine B assay; conditions: KM12, 48 h; method in brief: as §3
OVCAR-3 = assay: Growth inhibition of human OVCAR3 cells assessed as cell growth at 10 uM after 48 hrs by sulforhodamine B assay; conditions: OVCAR-3, 48 h, read-out: Activity; method in brief: as §4
NCI-H322M = assay: Growth inhibition of human NCI-H322M cells after 48 hrs by sulforhodamine B assay; method in brief: as §2
UACC-62 = assay: Growth inhibition of human UACC62 cells assessed as cell growth at 10 uM after 48 hrs by sulforhodamine B assay; conditions: UACC-62, 48 h, read-out: Activity
Method in brief: (§5)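 Single-dose NCI-60 test at 10 µM. Cells were grown in RPMI 1640 with 5% FBS and 2 mM L-glutamine, preincubated 24 h, with T0 plates TCA-fixed. Exposure was 48 h at 37 °C, 5% CO2. Cells were fixed with cold TCA (final 10%, 4 °C, 60 min), stained with SRB and read at 515 nm. Percent growth was taken relative to T0 and untreated control; negative values denote cell kill.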

CCRF-CEM = assay: Growth inhibition of human CCRF-CEM cells assessed as cell growth at 10 uM after 48 hrs by sulforhodamine B assay; conditions: read-out: Activity; method in brief: as §1
CAKI-1 = assay: Growth inhibition of human CAKI-1 cells assessed as cell growth at 10 uM after 48 hrs by sulforhodamine B assay; conditions: CAKI-1, 48 h, read-out: Activity; method in brief: as §1
UO-31 = assay: Growth inhibition of human UO31 cells assessed as cell growth at 10 uM after 48 hrs by sulforhodamine B assay; conditions: UO-31, 48 h, read-out: Activity; method in brief: as §5
SNB-19 = assay: Growth inhibition of human SNB19 cells after 48 hrs by sulforhodamine B assay; conditions: SNB-19, 48 h
Method in brief: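 NCI-60 five-dose screen. Cells were grown in RPMI 1640 with 5% FBS and 2 mM L-glutamine, plated at 5000–40,000 cells/well and incubated 24 h before dosing, with T0 plates TCA-fixed. DMSO stocks were diluted to doses of […] and exposed 48 h at 37 °C, 5% CO2. Cells were fixed with cold TCA (final 10%, 60 min, 4 °C), stained with 0.4% SRB in 1% acetic acid for 10 min, solubilized in 10 mM trizma base and read at 515 nm. GI50 is where 100×(T−T0)/(C−T0)=50.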

OVCAR-4 [3] = assay: Growth inhibition of human OVCAR4 cells after 48 hrs by sulforhodamine B assay; conditions: OVCAR-4, 48 h; method in brief: as §2
NCI-H460 = assay: Growth inhibition of human NCI-H460 cells after 48 hrs by sulforhodamine B assay; conditions: NCI-H460, 48 h; method in brief: as §2
786-0 = assay: Growth inhibition of human 786-0 cells assessed as cell growth at 10 uM after 48 hrs by sulforhodamine B assay; conditions: 786-0, 48 h, read-out: Activity; method in brief: as §1
SK-MEL-28 = assay: Growth inhibition of human SK-MEL-28 cells assessed as cell growth at 10 uM after 48 hrs by sulforhodamine B assay; conditions: SK-MEL-28, 48 h, read-out: Activity; method in brief: as §4
A498 = assay: Growth inhibition of human A498 cells assessed as cell growth at 10 uM after 48 hrs by sulforhodamine B assay; conditions: A498, 48 h, read-out: Activity; method in brief: as §1
HCT-15 = assay: Growth inhibition of human HCT15 cells assessed as cell growth at 10 uM after 48 hrs by sulforhodamine B assay; conditions: HCT-15, 48 h, read-out: Activity; method in brief: as §1
OVCAR-4 [4] = assay: Growth inhibition of human OVCAR4 cells assessed as cell growth at 10 uM after 48 hrs by sulforhodamine B assay; conditions: OVCAR-4, 48 h, read-out: Activity; method in brief: as §4
HL-60(TB) = assay: Growth inhibition of human HL-60(TB) cells after 48 hrs by sulforhodamine B assay; conditions: HL-60, 48 h
Method in brief: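 HL-60(TB) cells (suspension) grown in RPMI 1640 with 5% FBS and 2 mM L-glutamine. They were plated and preincubated for 24 h, with T0 plates fixed at that point. Drug was given at five 10-fold dilutions for 48 h at 37 °C. Settled cells were fixed with TCA (16% final), stained with 0.4% SRB in 1% acetic acid and read at 515 nm. GI50 was taken where 100×(T−T0)/(C−T0)=50.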

U-251 = assay: Growth inhibition of human U251 cells assessed as cell growth at 10 uM after 48 hrs by sulforhodamine B assay; conditions: U-251, 48 h, read-out: Activity; method in brief: as §5

Row | Compound | growth at 10 µM (LOX IMVI [1]) [%] | GI50 (NCI-H226) [µM] | GI50 (ACHN) [µM] | growth at 10 µM (IGROV-1) [%] | GI50 (LOX IMVI [2]) [µM] | growth at 10 µM (SF-539) [%] | growth at 10 µM (SK-MEL-2) [%] | GI50 (KM12) [µM] | growth at 10 µM (OVCAR-3) [%] | GI50 (NCI-H322M) [µM] | growth at 10 µM (UACC-62) [%] | growth at 10 µM (CCRF-CEM) [%] | growth at 10 µM (CAKI-1) [%] | growth at 10 µM (UO-31) [%] | GI50 (SNB-19) [µM] | GI50 (OVCAR-4 [3]) [µM] | GI50 (NCI-H460) [µM] | growth at 10 µM (786-0) [%] | growth at 10 µM (SK-MEL-28) [%] | growth at 10 µM (A498) [%] | other results
1 | COc1ccc(CCN2COc3cc(C)c4c(c3C2)CC[C@@](C)(CC/C=C(\C)CC/C=C(\C)CCC=C(C)C)O4)cc1OC | -77.7 | 2 | 1.75 | 31.8 | 1.77 | 88.8 | 86.4 | 2.07 | -22.9 | 2.71 | 91.7 | 0.64 | 79.8 | 51.2 | 1.66 | 1.63 | 2.18 | 49.3 | -55.6 | 83.2 | growth at 10 µM (HCT-15): 57.4%; growth at 10 µM (OVCAR-4 [4]): 40.1%; GI50 (HL-60(TB)): 1.9 µM; growth at 10 µM (U-251): -71.3%
2 | CC(C)=CCC/C(C)=C/CC/C(C)=C/CC[C@]1(C)CCc2c3c(c(C)c(C)c2O1)OCN(CCCCCO)C3 | 40.2 | 6.19 | 5.74 | 63.7 | 6.07 | 106 | 107 | 7.41 | 65.2 | 6.35 | 99.2 | 54.9 | 70 | 64.6 | 5.99 | 5.68 | 5.18 | 90.2 | 99.7 | 97.4 | growth at 10 µM (HCT-15): 105%; growth at 10 µM (OVCAR-4 [4]): 93.1%; GI50 (HL-60(TB)): 6.26 µM; growth at 10 µM (U-251): 58.6%
3 | CC(C)=CCC/C(C)=C/CC/C(C)=C/CC[C@]1(C)CCc2c3c(cc(C)c2O1)OCN(CCCCCCCCO)C3 | -86.9 | 5.17 | 2.16 | -79.9 | 0.622 | -94.4 | -52 | 0.784 | -85.4 | 5.13 | -15.3 | -29.7 | -79.7 | -91.5 | 1.36 | 0.585 | 0.71 | -95.3 | -89.2 | 117 | growth at 10 µM (HCT-15): -10.9%; growth at 10 µM (OVCAR-4 [4]): -98.9%; GI50 (HL-60(TB)): 1.03 µM; growth at 10 µM (U-251): -95.8%
4 | CC(C)=CCC/C(C)=C/CC/C(C)=C/CC[C@]1(C)CCc2c3c(cc(C)c2O1)OCN(CCCO)C3 | -89.8 | 2.31 | 1.75 | -6.58 | 1.69 | 74.4 | 107 | 2.1 | -38.4 | 1.87 | 93 | 28.6 | 60.4 | 59.4 | 1.64 | 1.64 | 1.93 | 16.6 | -50.7 | 106 | growth at 10 µM (HCT-15): 0.85%; growth at 10 µM (OVCAR-4 [4]): -46.5%; GI50 (HL-60(TB)): 2.19 µM; growth at 10 µM (U-251): -83.4%
5 | CC(C)=CCC/C(C)=C/CC/C(C)=C/CC[C@]1(C)CCc2c3c(cc(C)c2O1)OCN(C1CCN(Cc2ccccc2)CC1)C3 | -47.4 | 2.21 | 1.88 | -48.5 | 0.337 | 80.6 | 109 | 0.699 | -47.9 | 1.85 | 93.6 | 2.34 | 75.3 | 57.8 | 1.61 | 1.54 | 0.618 | 24.1 | 60 | 63.2 | growth at 10 µM (HCT-15): 86.4%; growth at 10 µM (OVCAR-4 [4]): 59%; GI50 (HL-60(TB)): 0.349 µM; growth at 10 µM (U-251): -66.6%
